Published values from different studies.
Each line is one published result; the experiments were not run side by side.
Target: Interleukin-1 receptor-associated kinase 1 (IRAK1, Homo sapiens, UniProt P51617)

O=c1[nH]c2ccccc2n1C1CCN(Cc2ccc(-c3[nH]c4cc5ncnc5cc4nc3-c3ccccc3)cc2)CC1
remaining signal (cell-free assay; 0.5 µM): 109%

Cc1nn(C)cc1-c1nc2c(N3CCN(Cc4ccc(Cl)cc4)CC3)c(Cl)cnc2[nH]1
remaining binding (binding; competition with immobilised ligand; 1 µM): 56%

N#CC1(c2ccccn2)CCN(Cc2cc(C(=O)O)c(=O)n3ccccc23)CC1
remaining binding (cell-free assay; competition with immobilised ligand; 1 µM): 77%

Cn1cc(-c2cc(F)cc(N3CCn4c(cc5c4CCCC5)C3=O)c2CO)cc(Nc2ccc(N3CCN(C4COC4)CC3)cn2)c1=O
inhibition (enzyme activity; inhibitor; 0.1 µM): 2%

COc1ncccc1-c1cnn2ccc(N3CCN(C(=O)OC(C)C)CC3)nc12
remaining binding (binding; competition with immobilised ligand; 1 µM): 80%

C#Cc1n[nH]c2c(-c3cn(C(C)c4ccccn4)c(=O)[nH]c3=O)cc(F)cc12 (stereo not drawn)
inhibition (enzyme activity; inhibitor; 1 µM): 11.6%

COc1cc(Nc2ncc(F)c(Nc3ccc4c(n3)NC(=O)C(C)(C)O4)n2)cc(OC)c1OC
inhibition (binding; 10 µM): 100%

CC(C)(C)c1cc(C=C(C#N)C#N)cc(Br)c1O
remaining activity (enzyme activity; inhibitor; 0.5 µM): 105%

Cn1cncc1[C@](O)(COc1ccc(C#N)cc1-c1ccc(OC(F)(F)F)cc1)c1ccc(C#N)cc1
remaining binding (cell-free assay; competition with immobilised ligand; 1 µM): 83%

Cn1cc(-c2cccc(N3CCc4c(sc5c4CC(C)(C)C5)C3=O)c2CO)cc(Nc2ccncn2)c1=O
inhibition (enzyme activity; inhibitor; 1 µM): -4%

C#Cc1n[nH]c2c(-c3cn([C@@H](C)c4ccccc4)c(=O)[nH]c3=O)cc(F)cc12
inhibition (enzyme activity; inhibitor; 0.1 µM): -7%

Nc1ncc(-c2nc(N3CCOCC3)nc(N3CCOCC3)n2)c(C(F)F)n1
remaining binding (binding; competition with immobilised ligand; 10 µM): 50%
